The source made the active and inactive calls. No cut-off for these calls is given here.

What is called inhibition is the drop in the measured response relative to a control, in per cent.

Assay [1] deals with Focal adhesion kinase 1 (Homo sapiens) (UniProt Q05397). Put plainly: Inhibition of FAK (unknown origin) at 1 uM by Ambit Kinomescan binding assay relative to control. An outline of the steps: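 In vitro ATP-site competition binding assay against a panel of over 420 kinases (KinomeScan), with compound tested at 10 or 1 μM.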
For assay [2], the target named is Mitogen-activated protein kinase 3 (Homo sapiens) (UniProt P27361). Kind of assay: Inhibition of Erk1 Lys2 labeling site harbouring YIHSANVLHRDLKPSNLLINTTCDLK in human A-375 cells at 0.05 uM by KiNativ Profiling analysis relative to control. It counts as cell-based.
In assay [3] the target is T1, Dual specificity mitogen-activated protein kinase kinase 5 (Homo sapiens) (UniProt Q13163).
T1 sequence (whole entry): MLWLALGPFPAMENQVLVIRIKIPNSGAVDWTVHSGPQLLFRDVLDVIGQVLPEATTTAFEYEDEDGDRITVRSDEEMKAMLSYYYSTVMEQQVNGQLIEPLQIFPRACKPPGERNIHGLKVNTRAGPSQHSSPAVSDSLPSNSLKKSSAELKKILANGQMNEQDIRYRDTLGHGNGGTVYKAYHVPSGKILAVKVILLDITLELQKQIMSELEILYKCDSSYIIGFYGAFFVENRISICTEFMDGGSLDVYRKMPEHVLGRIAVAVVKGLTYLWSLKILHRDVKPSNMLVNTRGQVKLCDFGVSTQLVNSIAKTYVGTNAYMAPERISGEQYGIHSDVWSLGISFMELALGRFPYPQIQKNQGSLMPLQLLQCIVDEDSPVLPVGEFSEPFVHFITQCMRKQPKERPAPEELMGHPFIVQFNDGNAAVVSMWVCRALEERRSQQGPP
Kind of assay: Inhibition of MEK5 (unknown origin) at 1 uM by Ambit Kinomescan binding assay relative to control; values are per cent of control.

The target of assay [4] is T2, Inhibitor of nuclear factor kappa-B kinase subunit beta (Homo sapiens) (UniProt O14920).
T2 sequence (whole entry): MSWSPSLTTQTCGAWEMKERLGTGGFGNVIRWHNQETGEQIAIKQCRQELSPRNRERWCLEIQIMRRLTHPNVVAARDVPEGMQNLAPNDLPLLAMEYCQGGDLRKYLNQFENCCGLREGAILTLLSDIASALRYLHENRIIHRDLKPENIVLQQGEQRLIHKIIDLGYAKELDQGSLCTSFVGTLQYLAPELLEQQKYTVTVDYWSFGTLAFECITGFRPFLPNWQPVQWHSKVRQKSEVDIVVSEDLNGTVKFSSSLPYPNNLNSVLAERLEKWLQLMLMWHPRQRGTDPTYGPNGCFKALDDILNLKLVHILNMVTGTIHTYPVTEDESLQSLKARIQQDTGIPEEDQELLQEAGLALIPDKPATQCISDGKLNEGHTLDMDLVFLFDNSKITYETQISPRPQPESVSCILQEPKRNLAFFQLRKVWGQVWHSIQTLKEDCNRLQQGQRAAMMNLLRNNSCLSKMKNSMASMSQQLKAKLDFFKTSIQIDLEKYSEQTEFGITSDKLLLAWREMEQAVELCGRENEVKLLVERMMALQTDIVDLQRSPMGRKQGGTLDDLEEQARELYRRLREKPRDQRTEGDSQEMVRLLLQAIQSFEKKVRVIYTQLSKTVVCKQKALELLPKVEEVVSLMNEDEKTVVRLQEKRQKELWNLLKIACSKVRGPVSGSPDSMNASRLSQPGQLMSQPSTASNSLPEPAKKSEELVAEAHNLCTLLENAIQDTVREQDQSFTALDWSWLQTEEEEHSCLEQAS
Kind of assay: Inhibition of IKK-beta (unknown origin) at 1 uM by Ambit Kinomescan binding assay relative to control; values are per cent of control.

The target in assay [5] is Cyclin-dependent kinase 9 (Homo sapiens) (UniProt P50750). Put plainly: Inhibition of CDK9 (unknown origin) at 10 uM by Ambit Kinomescan binding assay relative to control.
The subject of assay [6] is Epidermal growth factor receptor (Homo sapiens), P00533 [G719S]. Kind of assay: Inhibition of EGFR G719S mutant (unknown origin) at 10 uM by Ambit Kinomescan binding assay relative to control.
The target of assay [7] is Insulin receptor-related protein (Homo sapiens) (UniProt P14616). Put plainly: Inhibition of INSRR (unknown origin) at 10 uM by Ambit Kinomescan binding assay relative to control.
Assay [8] deals with Ribosomal protein S6 kinase alpha-6 (Homo sapiens) (UniProt Q9UK32). Put plainly: Inhibition of C-terminal RPS6KA6 kinase domain 2 (unknown origin) at 10 uM by Ambit Kinomescan binding assay.
Assay [9] addresses T3, Serine/threonine-protein kinase STK11 (Homo sapiens) (UniProt Q15831).
T3 sequence (whole entry): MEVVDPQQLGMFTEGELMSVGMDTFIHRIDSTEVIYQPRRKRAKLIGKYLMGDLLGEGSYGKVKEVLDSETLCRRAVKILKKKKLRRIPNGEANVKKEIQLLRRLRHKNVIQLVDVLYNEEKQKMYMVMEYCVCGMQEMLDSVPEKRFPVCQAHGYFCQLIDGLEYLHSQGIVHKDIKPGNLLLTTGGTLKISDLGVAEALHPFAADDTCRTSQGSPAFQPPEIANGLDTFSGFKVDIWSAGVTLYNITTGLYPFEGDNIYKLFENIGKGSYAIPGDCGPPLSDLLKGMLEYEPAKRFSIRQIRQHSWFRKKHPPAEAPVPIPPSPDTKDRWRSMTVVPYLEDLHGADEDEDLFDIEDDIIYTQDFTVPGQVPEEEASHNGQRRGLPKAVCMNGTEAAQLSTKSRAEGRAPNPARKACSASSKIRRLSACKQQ
Put plainly: Inhibition of LKB1 K2 labeling site in human Huh-7 cells at 1 uM by KiNativ Profiling analysis relative to control. Format: cell-based.

The target of assay [10] is Serine/threonine-protein kinase mTOR (Homo sapiens) (UniProt P42345). Put plainly: Inhibition of FRAP ATP labeling site in human Huh-7 cell lysate at 1 uM by KiNativ Profiling analysis relative to control. It counts as subcellular.
The target in assay [11] is T4, Dual specificity mitogen-activated protein kinase kinase 4 (Homo sapiens) (UniProt P45985).
T4 sequence (whole entry): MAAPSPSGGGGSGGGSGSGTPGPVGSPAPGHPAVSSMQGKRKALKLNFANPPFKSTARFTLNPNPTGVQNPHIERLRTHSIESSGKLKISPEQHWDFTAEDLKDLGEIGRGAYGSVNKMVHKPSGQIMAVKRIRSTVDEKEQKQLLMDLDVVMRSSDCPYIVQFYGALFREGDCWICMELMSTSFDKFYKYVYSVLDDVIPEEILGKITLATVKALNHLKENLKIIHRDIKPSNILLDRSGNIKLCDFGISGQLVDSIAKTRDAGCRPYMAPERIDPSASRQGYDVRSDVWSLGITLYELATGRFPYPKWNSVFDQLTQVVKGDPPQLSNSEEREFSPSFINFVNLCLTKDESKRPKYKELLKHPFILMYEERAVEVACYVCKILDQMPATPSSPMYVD
Put plainly: Inhibition of MAP2K4 ACT labeling site in human Huh-7 cell lysate at 1 uM by KiNativ Profiling analysis relative to control. Format: subcellular.

Cyclin-dependent kinase 9 (Homo sapiens), sequence (P50750 whole entry): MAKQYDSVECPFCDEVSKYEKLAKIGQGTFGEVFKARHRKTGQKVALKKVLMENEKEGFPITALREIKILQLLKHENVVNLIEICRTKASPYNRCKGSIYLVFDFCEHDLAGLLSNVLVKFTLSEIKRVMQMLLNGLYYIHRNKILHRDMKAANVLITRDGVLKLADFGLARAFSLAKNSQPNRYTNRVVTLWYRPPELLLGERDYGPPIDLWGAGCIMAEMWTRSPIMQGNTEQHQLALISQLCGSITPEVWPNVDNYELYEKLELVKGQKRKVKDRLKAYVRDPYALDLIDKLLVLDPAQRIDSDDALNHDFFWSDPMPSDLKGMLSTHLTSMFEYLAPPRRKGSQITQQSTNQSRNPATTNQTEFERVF
Ribosomal protein S6 kinase alpha-6 (Homo sapiens), sequence (Q9UK32 whole entry, the tested form may be a part): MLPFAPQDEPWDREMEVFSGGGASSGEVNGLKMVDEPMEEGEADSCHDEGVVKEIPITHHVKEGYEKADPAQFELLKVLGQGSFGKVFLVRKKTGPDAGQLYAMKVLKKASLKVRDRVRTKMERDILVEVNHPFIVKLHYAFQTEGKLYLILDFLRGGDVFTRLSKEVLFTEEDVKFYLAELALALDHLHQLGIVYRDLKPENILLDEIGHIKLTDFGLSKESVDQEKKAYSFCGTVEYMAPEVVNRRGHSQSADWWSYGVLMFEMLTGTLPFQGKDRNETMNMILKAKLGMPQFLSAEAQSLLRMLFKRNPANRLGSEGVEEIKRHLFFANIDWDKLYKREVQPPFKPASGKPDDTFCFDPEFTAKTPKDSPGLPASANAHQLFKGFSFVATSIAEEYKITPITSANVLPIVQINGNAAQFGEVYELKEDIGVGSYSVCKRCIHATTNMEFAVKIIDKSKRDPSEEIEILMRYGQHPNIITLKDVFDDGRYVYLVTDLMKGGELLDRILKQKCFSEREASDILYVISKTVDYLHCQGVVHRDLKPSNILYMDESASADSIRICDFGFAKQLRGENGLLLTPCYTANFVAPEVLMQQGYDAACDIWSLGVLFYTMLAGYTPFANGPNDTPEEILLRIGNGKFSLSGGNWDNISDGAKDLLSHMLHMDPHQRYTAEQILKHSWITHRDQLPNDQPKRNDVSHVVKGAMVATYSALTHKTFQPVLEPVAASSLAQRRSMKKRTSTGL
Insulin receptor-related protein (Homo sapiens), sequence (P14616 27-742 limits assumed): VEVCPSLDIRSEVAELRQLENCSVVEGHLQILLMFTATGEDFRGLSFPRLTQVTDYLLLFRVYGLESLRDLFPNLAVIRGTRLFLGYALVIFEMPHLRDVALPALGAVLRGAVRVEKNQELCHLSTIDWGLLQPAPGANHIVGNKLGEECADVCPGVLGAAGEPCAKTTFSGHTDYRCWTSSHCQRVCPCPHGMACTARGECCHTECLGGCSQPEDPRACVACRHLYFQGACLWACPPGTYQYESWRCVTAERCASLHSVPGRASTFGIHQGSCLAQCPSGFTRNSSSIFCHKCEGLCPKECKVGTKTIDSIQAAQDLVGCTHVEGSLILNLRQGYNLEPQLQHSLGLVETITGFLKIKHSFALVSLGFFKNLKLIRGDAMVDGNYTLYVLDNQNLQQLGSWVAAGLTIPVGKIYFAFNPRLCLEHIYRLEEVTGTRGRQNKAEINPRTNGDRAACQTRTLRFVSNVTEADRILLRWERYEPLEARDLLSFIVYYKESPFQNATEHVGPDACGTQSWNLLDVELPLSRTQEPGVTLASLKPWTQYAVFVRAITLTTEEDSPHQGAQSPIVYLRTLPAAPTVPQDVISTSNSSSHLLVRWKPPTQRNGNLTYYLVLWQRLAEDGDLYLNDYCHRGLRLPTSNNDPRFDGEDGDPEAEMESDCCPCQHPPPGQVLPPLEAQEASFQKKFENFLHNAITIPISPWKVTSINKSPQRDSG
Insulin receptor-related protein (Homo sapiens), sequence (P14616 747-1297 limits assumed): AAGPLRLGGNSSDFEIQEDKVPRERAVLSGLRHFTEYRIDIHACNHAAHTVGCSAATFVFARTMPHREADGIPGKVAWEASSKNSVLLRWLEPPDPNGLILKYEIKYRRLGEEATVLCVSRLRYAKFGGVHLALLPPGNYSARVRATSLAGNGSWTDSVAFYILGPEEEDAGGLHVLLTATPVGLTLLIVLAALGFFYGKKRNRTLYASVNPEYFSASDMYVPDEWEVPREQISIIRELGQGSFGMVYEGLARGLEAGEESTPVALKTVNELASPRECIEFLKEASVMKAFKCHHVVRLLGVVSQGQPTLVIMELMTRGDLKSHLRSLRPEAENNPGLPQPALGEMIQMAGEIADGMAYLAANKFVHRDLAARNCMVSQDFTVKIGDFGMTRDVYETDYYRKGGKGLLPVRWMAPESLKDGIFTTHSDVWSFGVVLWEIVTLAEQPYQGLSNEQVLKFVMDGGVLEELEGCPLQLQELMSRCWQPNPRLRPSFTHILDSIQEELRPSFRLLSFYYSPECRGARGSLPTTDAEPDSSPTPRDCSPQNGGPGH
Focal adhesion kinase 1 (Homo sapiens), sequence (Q05397 2-1052 limits assumed): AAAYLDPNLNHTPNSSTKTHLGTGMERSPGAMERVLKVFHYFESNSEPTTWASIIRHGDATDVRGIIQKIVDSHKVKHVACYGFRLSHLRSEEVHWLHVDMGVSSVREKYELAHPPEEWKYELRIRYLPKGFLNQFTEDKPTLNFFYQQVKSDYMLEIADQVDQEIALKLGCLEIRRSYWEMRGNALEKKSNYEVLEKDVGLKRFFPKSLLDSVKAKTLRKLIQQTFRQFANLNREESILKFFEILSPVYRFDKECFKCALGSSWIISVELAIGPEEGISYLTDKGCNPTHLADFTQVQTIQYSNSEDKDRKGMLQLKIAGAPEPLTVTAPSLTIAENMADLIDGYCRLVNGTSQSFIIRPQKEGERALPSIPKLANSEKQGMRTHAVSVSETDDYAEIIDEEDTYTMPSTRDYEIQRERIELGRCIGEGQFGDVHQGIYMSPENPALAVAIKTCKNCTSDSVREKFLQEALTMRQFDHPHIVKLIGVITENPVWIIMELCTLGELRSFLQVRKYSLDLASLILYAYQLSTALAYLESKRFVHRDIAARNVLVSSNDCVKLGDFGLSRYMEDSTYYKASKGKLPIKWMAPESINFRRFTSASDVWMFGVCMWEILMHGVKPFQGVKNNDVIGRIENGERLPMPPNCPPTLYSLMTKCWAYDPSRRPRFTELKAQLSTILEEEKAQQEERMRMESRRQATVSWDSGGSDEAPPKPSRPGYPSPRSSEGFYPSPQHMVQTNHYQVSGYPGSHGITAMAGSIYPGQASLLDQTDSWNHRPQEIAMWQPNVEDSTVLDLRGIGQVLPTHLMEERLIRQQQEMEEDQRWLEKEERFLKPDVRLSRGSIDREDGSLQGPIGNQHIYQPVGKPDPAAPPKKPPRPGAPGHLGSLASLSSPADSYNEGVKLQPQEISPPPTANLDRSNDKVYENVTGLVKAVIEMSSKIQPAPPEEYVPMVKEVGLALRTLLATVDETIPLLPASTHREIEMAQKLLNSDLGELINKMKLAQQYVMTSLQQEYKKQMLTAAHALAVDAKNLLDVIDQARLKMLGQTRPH
Mitogen-activated protein kinase 3 (Homo sapiens), sequence (P27361 whole entry): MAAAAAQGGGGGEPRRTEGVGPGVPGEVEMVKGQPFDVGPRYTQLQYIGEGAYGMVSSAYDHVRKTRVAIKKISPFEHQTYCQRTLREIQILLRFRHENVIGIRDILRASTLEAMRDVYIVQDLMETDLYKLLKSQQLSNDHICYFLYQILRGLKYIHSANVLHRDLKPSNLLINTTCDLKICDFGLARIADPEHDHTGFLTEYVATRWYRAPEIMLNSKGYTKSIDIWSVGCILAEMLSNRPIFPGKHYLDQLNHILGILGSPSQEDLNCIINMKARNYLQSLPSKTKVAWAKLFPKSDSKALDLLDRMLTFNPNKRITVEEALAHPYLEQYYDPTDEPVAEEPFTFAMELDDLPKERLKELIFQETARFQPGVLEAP
Epidermal growth factor receptor (Homo sapiens), P00533 [G719S], sequence (P00533 whole entry G719S): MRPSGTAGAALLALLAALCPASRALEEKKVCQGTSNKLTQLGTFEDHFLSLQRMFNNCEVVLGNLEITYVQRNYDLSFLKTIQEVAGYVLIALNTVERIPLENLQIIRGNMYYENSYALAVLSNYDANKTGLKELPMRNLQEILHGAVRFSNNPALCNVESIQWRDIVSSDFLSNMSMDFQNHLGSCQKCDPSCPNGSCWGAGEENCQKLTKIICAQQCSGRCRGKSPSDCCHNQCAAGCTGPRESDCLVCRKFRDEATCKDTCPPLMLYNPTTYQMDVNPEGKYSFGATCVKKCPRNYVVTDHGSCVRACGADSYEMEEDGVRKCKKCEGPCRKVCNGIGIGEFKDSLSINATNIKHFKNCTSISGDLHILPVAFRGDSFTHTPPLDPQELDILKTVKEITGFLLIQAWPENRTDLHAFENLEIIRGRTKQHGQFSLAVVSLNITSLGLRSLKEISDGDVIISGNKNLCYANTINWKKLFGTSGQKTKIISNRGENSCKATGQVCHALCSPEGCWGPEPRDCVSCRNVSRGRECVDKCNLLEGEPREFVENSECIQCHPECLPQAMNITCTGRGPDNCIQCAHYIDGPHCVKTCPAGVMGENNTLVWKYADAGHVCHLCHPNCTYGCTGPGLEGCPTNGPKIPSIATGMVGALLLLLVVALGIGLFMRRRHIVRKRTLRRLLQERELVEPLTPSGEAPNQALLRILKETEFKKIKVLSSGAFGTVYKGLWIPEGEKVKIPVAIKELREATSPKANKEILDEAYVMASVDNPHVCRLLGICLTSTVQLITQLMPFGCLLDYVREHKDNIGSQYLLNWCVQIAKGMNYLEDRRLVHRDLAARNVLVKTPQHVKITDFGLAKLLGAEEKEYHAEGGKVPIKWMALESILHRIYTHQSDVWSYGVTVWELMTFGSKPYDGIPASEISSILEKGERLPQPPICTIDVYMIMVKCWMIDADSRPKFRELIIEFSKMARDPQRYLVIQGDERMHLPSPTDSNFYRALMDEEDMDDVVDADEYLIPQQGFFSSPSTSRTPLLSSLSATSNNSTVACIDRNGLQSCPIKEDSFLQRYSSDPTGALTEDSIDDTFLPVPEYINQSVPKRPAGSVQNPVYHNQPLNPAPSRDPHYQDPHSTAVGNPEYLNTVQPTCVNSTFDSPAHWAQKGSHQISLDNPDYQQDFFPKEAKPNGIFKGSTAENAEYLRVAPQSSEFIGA

With `CCN1CCN(Cc2ccc(NC(=O)c3ccc(C)c(/C=C/c4cnc5[nH]ccc5c4OC)c3)cc2C(F)(F)F)CC1`, the inhibition is 84% in [1] and -5.4% in assay [2]. Also, the values for the residual activity in assay [3] and in assay [4] were 1.4% and 5.7%, respectively.

On to `CCN1CCN(Cc2ccc(NC(=O)c3ccc(C)c(Oc4ccnc5[nH]ccc45)c3)cc2C(F)(F)F)CC1`, for which the inhibition in [5] amounted to 5.8%; in assay [6], 14%; in [7] it was 23%; in assay [9], 5.5%. The inhibition entry in assay [8] is “inactive”.

For the compound `CNc1cc(Oc2cc(C(=O)Nc3cc(N4CCN(C)CC4)cc(C(F)(F)F)c3)ccc2C)ncn1`, the inhibition in assay [10] was -1.8%; in assay [11] it was -2.8%.

Values taken from ChEMBL document CHEMBL5696442, “Discovery of type II inhibitors of TGFβ-activated kinase 1 (TAK1) and mitogen-activated protein kinase kinase kinase kinase 2 (MAP4K2)” (J Med Chem, 2015).
